Screens (PubChem BioAssay)
In the library only some 1.9% were active in any assay of this set; here they are far more common.
Hsp70 activator = transcriptional activators of Hsp70; HeLa Hsp70 promoter luciferase reporter, luminescence; scaled: vehicle 0, proteasome-inhibitor control 100%; activation, % at 10 µM; 200,000 compounds, 0.04% hits;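 active = activation above the mean across all tested compounds plus 3 SD, cutoff set per campaign, cut at about 5.5% in these data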;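 note: 100% = MG132 at 30 µM as the positive control and 0% = DMSO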
FXN GAA850 act = activators of GAA850 frataxin (FXN) promoter. activation, % at 6 µM. 360,000 compounds, 0.56% hits. HEK293 lucGAA850 FXN promoter luciferase reporter, 24 h; percent of 10 µM SAHA response;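 active = activation above the average of all compounds screened plus 3 SD, cutoff fixed separately per campaign, cut at about 7.5% in these data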;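 note: 0% = DMSO wells and 100% = 10 µM SAHA wells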
ABHD5 PLIN5 PPI = inhibitors of human ABHD5-perilipin-5 interaction; Q00G26+Q8WTS1; Split G. princeps luciferase complementation, luminescence, 4 h; inhibition, % at 4 µM; 360,000 compounds, 0.78% hits; AID 602281;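 active = inhibition above the mean inhibition across every tested compound plus 3 SD, cut at about 22% in these data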;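 note: 0% = DMSO only wells and the 100% control is not disclosed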
Target sequence (Q00G26 whole entry, looked up): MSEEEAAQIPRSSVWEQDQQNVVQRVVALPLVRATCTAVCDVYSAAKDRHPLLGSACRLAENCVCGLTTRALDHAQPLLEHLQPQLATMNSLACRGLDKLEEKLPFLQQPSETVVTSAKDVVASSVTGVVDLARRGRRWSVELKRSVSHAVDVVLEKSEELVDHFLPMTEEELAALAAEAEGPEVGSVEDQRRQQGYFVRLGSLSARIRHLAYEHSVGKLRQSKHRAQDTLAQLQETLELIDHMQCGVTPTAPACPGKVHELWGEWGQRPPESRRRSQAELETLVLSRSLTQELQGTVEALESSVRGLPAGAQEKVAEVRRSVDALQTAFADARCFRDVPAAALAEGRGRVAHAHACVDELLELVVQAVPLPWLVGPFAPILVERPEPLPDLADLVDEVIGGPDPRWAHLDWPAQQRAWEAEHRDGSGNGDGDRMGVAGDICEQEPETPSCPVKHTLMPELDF
Target sequence (Q8WTS1 whole entry, looked up): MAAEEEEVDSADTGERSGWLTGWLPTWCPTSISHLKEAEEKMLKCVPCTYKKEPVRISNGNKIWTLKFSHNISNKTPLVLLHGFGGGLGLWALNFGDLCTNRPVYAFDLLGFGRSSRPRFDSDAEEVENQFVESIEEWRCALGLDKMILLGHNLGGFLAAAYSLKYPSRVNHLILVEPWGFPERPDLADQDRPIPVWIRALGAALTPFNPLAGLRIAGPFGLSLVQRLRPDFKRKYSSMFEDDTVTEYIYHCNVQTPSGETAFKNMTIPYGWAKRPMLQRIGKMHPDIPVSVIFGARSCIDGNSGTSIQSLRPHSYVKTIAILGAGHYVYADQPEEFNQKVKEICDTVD
Rad51 HR inh = blocks human Rad51 in homologous recombination; hRad51 DNA strand exchange, fluorescence dequenching; 200,000 compounds, 0.085% hits; AID 1385; inhibition, % at 10 µM; Q06609;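 active = inhibition above 40% at the single screening dose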;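 note: 0% = DMSO control wells and 100% = blanks with heterologous ssDNA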
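System: hRad51 filaments on single-stranded DNA; reagent: Fluorescein- and BHQ1-tagged 47-mer duplex; compound dosing: one concentration, 10 µM final; timing: filaments 15 min 37 °C, then compound 30 min; measured by: fluorescein emission 520 nm, excitation 485 nm; benchmarks: per-plate controls and blanks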
HIF act = HIF pathway transcriptional activation; activation, % at 7.5 µM (by protocol); U2OS HRE-luciferase reporter, luminescence; normalized: DMSO 0%, desferrioxamine 100%; AID 1910; 300,000 compounds, 0.32% hits;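 active = mean activation of at least 10% of the iron chelator positive control signal, with at least half of replicates also reaching 10%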
TAG inh = inhibitors of triacylglycerol accumulation | 230,000 compounds, 0.66% hits | inhibition, % at 12.5 µM | H9c2 cells, Nile Red lipid (TAG) fluorescence; cells loaded with 200 µM oleic acid | AID 651582;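 active = pattern-corrected inhibition of lipid staining of at least 50% with the nuclear-stain viability signal not falling by more than 50%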;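 note: 0% = DMSO wells and 100% = triacsin C control wells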
TAG conf = triacylglycerol accumulation inhibition, confirmation. shares compounds with TAG inh. H9c2 lipid accumulation, Nile Red fluorescence; cells loaded with 200 µM oleic acid. inhibition, % at 12.5 µM. 990 compounds, 71% hits. AID 651629;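 active = mean inhibition across replicates of 40% or more; inactive = mean inhibition below 40%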;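 note: plate controls were DMSO only wells for no effect and Triacsin C treated wells for full effect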
* hit, by the source's call; x = not tested or not shown.

SMILES | Hsp70 activator | FXN GAA850 act | ABHD5 PLIN5 PPI | Rad51 HR inh | HIF act | TAG inh | TAG conf
N=c1n(CCN2CCCCC2)c2ccccc2n1CC(O)c1ccc(Cl)c(Cl)c1 (stereo unspecified) | 0 | -8 | 16 | 4 | 0 | x | x
O=c1cc(-c2cccc(Cl)c2)oc2cccc(O)c12 | x | 3 | -4 | 4 | 0 | 92* | 1
Cc1ccc(-c2nnn(CC(=O)Nc3ccc(S(=O)(=O)N4CCC(C)CC4)cc3)n2)cc1 | 0 | 0 | 7 | -2 | -1 | x | x
O=S(=O)(O)c1cccnc1SCc1ccccc1 | x | 2 | 13 | x | 0 | 0 | x
CCCCOCC(O)Cn1c(C)nc2ccccc21 (stereo unspecified) | 0 | 1 | 8 | 2 | 0 | x | x
CN(Cc1ccccc1)C(=O)c1ccc(NC(=O)Cc2ccc(NC(=O)C3CCCN(S(=O)(=O)c4cccc([N+](=O)[O-])c4)C3)cc2)cc1 (stereo unspecified) | x | -1 | -5 | x | x | 9 | x
COc1ccc(S(=O)(=O)Oc2ccc3ccccc3c2)cc1 | 0 | 0 | -7 | 13 | 3 | x | x
COc1ccc(-c2sc3ccccc3c2-c2ccc(OCCN3CCCCC3)cc2)cc1 | x | 1 | 18 | x | x | 47 | x
Cc1cccc(N2CCN(C(=O)c3c(-c4ccccc4Cl)noc3C)CC2)c1C | x | -3 | -1 | x | 0 | 71* | 66*
COc1ccccc1NC(=O)N1CCC(c2nc3cc(C)c(C)cc3[nH]2)CC1 | 0 | 2 | 0 | 1 | 1 | 51* | 45*
O=C1NC(Cc2ccc(O)cc2)c2nc3ccc(F)cc3c(=O)n2-c2cc3ccccc3cc21 (stereo unspecified) | x | -12 | -3 | x | x | 78* | 67*
O=C(COc1ccc(Br)cc1CNC1CCCCC1)NCCc1ccccc1 | 0 | -7 | 5 | 7 | -3 | 59* | 39
CCOC(=O)C(C)Oc1cccc2c(=O)n(CC(=O)NCc3ccc4c(c3)OCO4)ccc12 (stereo unspecified) | 1 | -2 | 9 | 0 | 0 | 54* | 55*
Fc1ccc(C2CC(c3ccco3)=NN2c2ccccc2)cc1 (stereo unspecified) | 0 | 1 | -8 | 3 | -1 | 15 | x
CCCCNC(=O)C(=O)Nc1ccc2c(c1)N(S(=O)(=O)c1cccs1)CCC2 | x | -2 | -3 | x | x | 60* | 54*
CC[C@H]1CCCCc2ccccc2[C@@H](C(=O)C[C@@H](O)CC(C)=O)OC1=O | x | 0 | 0 | x | x | -27 | x
COc1cc(-c2cnc3c(NC=O)cc(-c4cccnc4)cn23)cc(OC)c1OC | x | 0 | 2 | x | x | 54* | 46*
CCCc1cc(C(=O)N/N=C/c2ccc(CC)s2)c2ccccc2n1 | 0 | -3 | -4 | 3 | -1 | 56* | 61*
COc1cc(C(CCN2CCCCC2)c2c(OC)cc(OC)c3c(-c4ccccc4)cc(=O)oc23)cc(OC)c1OC (stereo unspecified) | x | -2 | 20 | -10 | 1 | 58* | 52*
CCOc1ccc(S(=O)(=O)N2CCN(CN3C(=O)CC4(CCCC4)C3=O)CC2)cc1 | x | 0 | -14 | x | x | 4 | x
O=[N+]([O-])c1ccccc1/C=C/C=N/Nc1ccc(S(=O)(=O)Nc2ccc(Cl)cc2)cc1[N+](=O)[O-] | 0 | 0 | 6 | -1 | -1 | 58* | 52*
Cc1onc(-c2ccc(Cl)cc2Cl)c1-c1csc(N/N=C/c2ccccc2)n1 | x | 0 | 2 | -9 | 0 | 61* | 42*
CCOC(=O)c1ccc(NC(=O)CCOc2ccccc2)cc1 | 0 | 2 | -10 | 15 | 0 | 8 | x
CCCOC(=O)c1ccc(NC(=O)CCOc2ccccc2)cc1 | 0 | -1 | -5 | 7 | -1 | 65* | 61*
CCOc1cc(N2CCOCC2)c(OCC)cc1NC(=O)CC12CC3CC(CC(C3)C1)C2 | 0 | 0 | -4 | -2 | -18 | 74* | 47*
SMILES | Hsp70 activator | FXN GAA850 act | ABHD5 PLIN5 PPI | Rad51 HR inh | HIF act | TAG inh | TAG conf
CCCCc1ccc(N=N/C(C(=O)Nc2cc(OC)c(NC(C)=O)cc2OC)=C(/C)O)cc1 | 0 | 0 | 2 | x | -2 | 55* | 68*
COCCN1Cc2cccc(C(=O)Nc3cccc(-c4nc5ccccc5[nH]4)c3)c2C1=O | x | -3 | 3 | 14 | 0 | 80* | 89*
Cc1c([N+](=O)[O-])cc(N2C(=O)C=CC2=O)cc1[N+](=O)[O-] | x | 0 | 0 | x | x | 7 | x
CCCS(=O)(=O)N1CCCC(C(=O)Oc2ccc(OC)cc2)C1 (stereo unspecified) | x | 1 | 8 | x | 1 | x | x
Cc1cccc2cc(C#N)c(SCC(=O)NNC(=O)Cc3ccccc3)nc12 | 0 | -3 | 4 | 2 | 0 | 71* | 98*
COc1ccc(CCn2c(-n3nc(C)cc3C)nc3c2c(=O)[nH]c(=O)n3C)cc1 | 0 | -2 | -8 | 6 | 0 | 54* | 62*
Cc1cc(Nc2ccc(C)c(Cl)c2)nc(N2CCOCC2)n1 | x | 2 | 3 | 4 | 2 | 72* | 41*
CC(CN1CCN(CC(C)C(=O)c2ccccc2)CC1)C(=O)c1ccccc1 (stereo unspecified) | x | 1 | -9 | x | x | -5 | x
CCCCCCSc1cc(-c2nc3ccc(Cl)cn3c2NC2CCCCC2)ccc1OC | x | 4 | 3 | x | 1 | 66* | 44*
Cc1cc(C)c(OCC(=O)OC(C)C(=O)NCc2ccccc2)c(C)c1 (stereo unspecified) | x | 1 | 1 | x | x | -9 | x
CCc1ccc(-c2nc(C(N)=O)c3[nH]c(=O)n(-c4ccccc4OC)c3n2)cc1 | 0 | -5 | 7 | -3 | 1 | 73* | 91*
CC(C)NC(=O)c1ccc(-n2nc(C(F)(F)F)c3c2CCCC3)cc1 | -1 | 1 | -5 | -1 | -1 | x | x
O=C(CSc1nc2ccc(Nc3nc(N4CCOCC4)nc(N4CCOCC4)n3)cc2s1)Nc1ccccc1F | x | 0 | 1 | x | x | 73* | 78*
COc1cc(CN2CCCC(N3CCc4ccccc4C3)C2)c(Cl)cc1O (stereo unspecified) | x | 0 | -3 | x | -2 | -28 | x
Cc1noc(C)c1-c1ccc2ncnc(NCC3CCCCN3C)c2c1 (stereo unspecified) | x | 3 | -5 | x | x | 62* | 51*
CC(C)(C)c1ccc(C(=O)Nc2ccccc2Cl)cc1 | 0 | 3 | -12 | -9 | 0 | 7 | x
C[C@@]12C(=O)Nc3ccc(Br)cc3C(=O)N1[C@H]1c3cc(Br)ccc3OC[C@@H]1[C@@H]2c1ccccc1 | x | -4 | -1 | x | x | 73* | 62*
Cc1ccc(NC(=O)COC(=O)CC2CCCC2)cc1F | x | 2 | 8 | x | x | -9 | x
